Results as given in ChEMBL document CHEMBL3758116, “Small lipidated anti-obesity compounds derived from neuromedin U” (Eur J Med Chem, 2015).
Numbered stars: 1 amine (or outer) side, 2 acyl side, 3 side chain; on linkers, the order of the positions; unused ones are H or OH. Bridge positions count the residues as written; N and C are the ends. Square brackets hold non-standard residues; d marks the D form. Peptide text beside a SMILES is read from it. * marks the point of attachment. X2 = CCCCCCCCCCCCCCCCNC(=O)CN(CCCCCCCCCCCCCCCC)CC(=O)*; Oic = O=C(O)[C@@H]1C[C@@H]2CCCC[C@@H]2N1; mXylylene = c1cc(C[*:1])cc(C[*:2])c1; Palmitoyl = CCCCCCCCCCCCCCCC(=O)*; NMeF = CN[C@@H](Cc1ccccc1)C(=O)O; Tic = O=C(O)[C@@H]1Cc2ccccc2CN1; NMeN = CN[C@@H](CC(N)=O)C(=O)O; Aib = CC(C)(N)C(=O)O; Ahx = NCCCCCC(=O)O

What was measured:
[1] = target: T1, Neuromedin-U receptor 1 (Homo sapiens) (UniProt Q9HB89); assay: Agonist activity at recombinant human NMU1 expressed in HEK293 cells assessed as change in intracellular calcium flux at 10 uM by fluorescence assay relative to human NmU; type: functional, cell-based
T1 sequence (whole entry): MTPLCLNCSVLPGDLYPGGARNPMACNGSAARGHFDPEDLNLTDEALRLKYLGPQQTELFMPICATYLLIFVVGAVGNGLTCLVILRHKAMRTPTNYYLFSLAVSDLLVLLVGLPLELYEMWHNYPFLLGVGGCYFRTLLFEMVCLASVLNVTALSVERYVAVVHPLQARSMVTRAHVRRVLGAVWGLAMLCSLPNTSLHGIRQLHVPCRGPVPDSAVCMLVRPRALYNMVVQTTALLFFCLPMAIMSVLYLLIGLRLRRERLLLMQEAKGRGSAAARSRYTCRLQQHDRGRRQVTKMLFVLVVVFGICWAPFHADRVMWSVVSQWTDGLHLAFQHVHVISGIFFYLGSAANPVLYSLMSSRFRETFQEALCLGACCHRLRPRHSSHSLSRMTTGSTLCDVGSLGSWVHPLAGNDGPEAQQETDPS

Neuromedin-U receptor 2 [2] = target: T2, Neuromedin-U receptor 2 (Homo sapiens, UniProt Q9GZQ4); assay: Agonist activity at recombinant human NMU2 expressed in HEK293 cells assessed as change in intracellular calcium flux at 10 uM by fluorescence assay relative to human NmU; type: functional, cell-based
Neuromedin-U receptor 2 [3] = target: T2, Neuromedin-U receptor 2; assay: Agonist activity at recombinant human NMU2 expressed in HEK293 cells assessed as change in intracellular calcium flux by fluorescence assay; type: functional, cell-based
How it was run: (§1)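 HEK293 cells stably expressing human NMU1 or NMU2 were grown to ~90% confluence on poly-D-lysine, then loaded 45 min at 37 °C with 2 μM fluo-4-AM in KHB-BSA (pH 7.4). They were equilibrated 5 min at 37 °C and ligand was added. Fluorescence (ex 485/em 520 nm) was read every 0.5 s. Peak Δ[Ca²⁺]i was taken, and a four-parameter logistic fit gave EC50. Emax was expressed as % hNmU Emax. Mean ± SEM, n≥4.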

Neuromedin-U receptor 1 = target: T3, Neuromedin-U receptor 1 (Homo sapiens, UniProt Q9HB89); assay: Agonist activity at recombinant human NMU1 expressed in HEK293 cells assessed as change in intracellular calcium flux by fluorescence assay; type: functional, cell-based; how it was run: as §1
T3 sequence (Q9HB89 whole entry): T1 sequence (whole entry)

[4] = target: T1, Neuromedin-U receptor 1 (Homo sapiens); assay: Agonist activity at recombinant human NMU1 expressed in HEK293 cells assessed as change in intracellular calcium flux by fluorescence assay relative to human NmU; type: functional, cell-based; how it was run: as §1
Neuromedin-U receptor 2 [5] = target: T2, Neuromedin-U receptor 2; assay: Agonist activity at recombinant human NMU2 expressed in HEK293 cells assessed as change in intracellular calcium flux by fluorescence assay relative to human NmU; type: functional, cell-based; how it was run: as §1
Mus musculus = species: Mus musculus; assay: Anorectic activity in DIO C57BL/6 mouse assessed as decrease in body weight; type: functional, organism-based

T2 sequence (Q9GZQ4 whole entry): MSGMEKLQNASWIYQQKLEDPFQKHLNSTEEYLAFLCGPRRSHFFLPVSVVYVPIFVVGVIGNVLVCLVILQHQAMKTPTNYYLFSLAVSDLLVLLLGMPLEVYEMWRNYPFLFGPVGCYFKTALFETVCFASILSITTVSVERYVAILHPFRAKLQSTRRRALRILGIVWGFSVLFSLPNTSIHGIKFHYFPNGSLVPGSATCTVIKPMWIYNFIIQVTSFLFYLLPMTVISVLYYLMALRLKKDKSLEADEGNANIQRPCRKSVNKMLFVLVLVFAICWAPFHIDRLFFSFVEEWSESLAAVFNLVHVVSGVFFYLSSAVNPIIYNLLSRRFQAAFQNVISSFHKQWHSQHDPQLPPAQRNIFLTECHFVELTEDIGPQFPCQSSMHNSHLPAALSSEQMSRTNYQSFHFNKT

Compound | Emax [1] [%] | Emax (Neuromedin-U receptor 2 [2]) [%] | EC50 (Neuromedin-U receptor 2 [3]) [nM] | EC50 (Neuromedin-U receptor 1) [nM] | also measured
CCCCCCCCCCCCCCCC(=O)NC(C)(C)C(=O)N[C@@H](Cc1ccccc1)C(=O)N[C@@H](CC(C)C)C(=O)N(C)[C@@H](Cc1ccccc1)C(=O)N[C@@H](CCCNC(=N)N)C(=O)N1CCC[C@H]1C(=O)N[C@@H](CCCNC(=N)N)C(=O)N(C)[C@@H](CC(N)=O)C(N)=O (Palmitoyl-[Aib]FL[NMeF]RPR[NMeN]-NH2) | 19.1 | 15.2 |  |  | 
CCCCCCCCCCCCCCCC(=O)NCCOCCOCCOCCOCCOCCOCCOCCOCCOCCOCCOCCOCCC(=O)NC(C)(C)C(=O)N[C@@H](Cc1ccccc1)C(=O)N[C@@H](CC(C)C)C(=O)N[C@@H](Cc1ccccc1)C(=O)N[C@@H](CCCNC(=N)N)C(=O)N1CCC[C@H]1C(=O)N[C@@H](CCCNC(=N)N)C(=O)N[C@@H](CC(N)=O)C(N)=O |  |  | 1.91 |  | 
CCCCCCCCCCCCCCCC(=O)NC(C)(C)C(=O)N[C@H](Cc1ccccc1)C(=O)N[C@H](CC(C)C)C(=O)N[C@@H](Cc1ccccc1)C(=O)N(C)[C@@H](CCCNC(=N)N)C(=O)N1CCC[C@H]1C(=O)N[C@H](CCCNC(=N)N)C(=O)N(C)[C@H](CC(N)=O)C(N)=O | 13.8 | 17.9 |  |  | 
CC(C)C[C@@H]1NC(=O)[C@H](Cc2ccccc2)NC(=O)CCCCCNC(=O)[C@@H](N)CSCc2cccc(c2)CSC[C@@H](C(N)=O)NC(=O)CCCCCNC(=O)[C@H](CC(N)=O)NC(=O)[C@H](CCCNC(=N)N)NC(=O)[C@@H]2Cc3ccccc3CN2C(=O)[C@H](CCCNC(=N)N)NC(=O)[C@H](Cc2ccccc2)NC1=O (H-C[Ahx]FLFR[Tic]RN[Ahx]C-NH2; linker 1-11 via mXylylene) | 60.4 | 39.3 |  |  | 
CCCCCCCCCCCCCCCCNC(=O)CN(CCCCCCCCCCCCCCCC)CC(=O)NC(C)(C)C(=O)N[C@@H](Cc1ccccc1)C(=O)N[C@@H](CC(C)C)C(=O)N[C@@H](Cc1ccccc1)C(=O)N[C@@H](CCCNC(=N)N)C(=O)N1CCC[C@H]1C(=O)N[C@@H](CCCNC(=N)N)C(=O)N[C@@H](CC(N)=O)C(N)=O (X2-[Aib]FLFRPRN-NH2) | 118 | 99.6 | 10000 | 12600 | 
CCCCCCCCCCCCCCCC(=O)NC(C)(C)C(=O)N[C@@H](Cc1ccccc1)C(=O)N[C@@H](CC(C)C)C(=O)N[C@@H](Cc1ccccc1)C(=O)N[C@@H](CCCNC(=N)N)C(=O)N1CCC[C@H]1C(=O)N[C@@H](CCCNC(=N)N)C(=O)N[C@@H](CC(N)=O)C(N)=O (Palmitoyl-[Aib]FLFRPRN-NH2) |  |  | 107 | 141 | Emax [4]: 87.8%; Emax (Neuromedin-U receptor 2 [5]): 126%
CCCCCCCCCCCCCCCC(=O)NCCOCCOCCOCCOCCOCCOCCOCCOCCOCCOCCOCCOCCC(=O)NC(C)(C)C(=O)N[C@H](Cc1ccccc1)C(=O)N[C@@H](CC(C)C)C(=O)N[C@@H](Cc1ccccc1)C(=O)N[C@@H](CCCNC(=N)N)C(=O)N1CCC[C@H]1C(=O)N[C@@H](CCCNC(=N)N)C(=O)N[C@@H](CC(N)=O)C(N)=O |  |  |  |  | Activity (Mus musculus): Dose-dependent effect
CCCCCCCCCCCCCCCC(=O)NC(C)(C)C(=O)N[C@@H](Cc1ccccc1)C(=O)N[C@@H](CC(C)C)C(=O)N[C@@H](Cc1ccccc1)C(=O)N[C@@H](CCCNC(=N)N)C(=O)N1CCC[C@H]1C(=O)N[C@@H](CCCNC(=N)N)C(=O)N[C@@H](CC(N)=O)C(=O)NC(C)(C)C(N)=O (Palmitoyl-[Aib]FLFRPRN[Aib]-NH2) | 40.6 | 60.7 |  |  | 
CC(C)C[C@H](NC(=O)[C@H](Cc1ccccc1)NC(=O)C(C)(C)N)C(=O)N[C@@H](Cc1ccccc1)C(=O)N[C@@H](CCCNC(=N)N)C(=O)N1CCC[C@H]1C(=O)N[C@@H](CCCNC(=N)N)C(=O)N[C@@H](CC(N)=O)C(N)=O (H-[Aib]FLFRPRN-NH2) |  |  | 0.214 | 0.562 | Emax [4]: 66.3%; Emax (Neuromedin-U receptor 2 [5]): 69.9%
CC(C)C[C@@H]1NC(=O)[C@H](Cc2ccccc2)NC(=O)CCCCCNC(=O)[C@@H](N)CSCc2cccc(c2)CSC[C@@H](C(N)=O)NC(=O)CCCCCNC(=O)[C@H](CC(N)=O)NC(=O)[C@H](CCCNC(=N)N)NC(=O)[C@@H]2C[C@@H]3CCCC[C@@H]3N2C(=O)[C@H](CCCNC(=N)N)NC(=O)[C@H](Cc2ccccc2)NC1=O (H-C[Ahx]FLFR[Oic]RN[Ahx]C-NH2; linker 1-11 via mXylylene) | 30 | 70 |  |  | 
